The source of these data is ChEMBL document CHEMBL4373671, “Evaluation of anti-inflammatory activity and molecular docking study of new aza-bicyclic isoxazoline acylhydrazone derivatives” (2019).

Assay [1] concerns Mus musculus. Kind of assay: Antiinflammatory activity in Swiss mouse assessed as reduction in dextran-induced paw edema at 10 mg/kg, po treated 1 hr prior to dextran challenge and measured every 60 mins for 4 hrs by plethysmometer analysis. The assay is classed as functional, organism-based. In outline:
(§1)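 Swiss mice were given an oral dose in saline + 5% DMSO 1 h before intraplantar 0.2% dextran (50 μL) into the right hind paw. Paw volume was measured by plethysmometer every 60 min up to 4 h, as the difference from the contralateral saline paw.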

The subject of assay [2] is Mus musculus. Kind of assay: Antiinflammatory activity in Swiss mouse assessed as inhibition of bradykinin-induced paw edema at 0.5 mg/kg, po treated 1 hr prior to bradykinin challenge measured after 15 to 90 mins by plethysmometer analysis. Type of assay: functional, organism-based. In outline: (§2)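 Mice were given captopril 5 mg kg–1 1 h before the bradykinin challenge to block kininases. Oral dosing (vehicle saline + 5% DMSO) preceded intraplantar bradykinin (10 nmol, 50 μL) into the right hind paw by 1 h. Plethysmometer readings at 15, 30, 60 and 90 min, relative to the contralateral paw.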

The test system of assay [3] is Mus musculus. Kind of assay: Antiinflammatory activity against carrageenan-induced air pouch inflammatory Swiss mouse model assessed as inhibition of PMNL cell migration in air pouch at 60 mg/kg, po treated 1 hr prior to carrageenan administration and measured after 6 hrs relative to control. Type of assay: functional.
For assay [4], the system named is Mus musculus. Kind of assay: Antiinflammatory activity in Swiss mouse assessed as reduction in compound 48/80-induced paw edema at 15 mg/kg, po treated 1 hr prior to compound 48/80 challenge measured after 15 to 30 mins by plethysmometer analysis. Type of assay: functional, organism-based.
Assay [5] deals with Mus musculus. Description: Antiinflammatory activity against carrageenan-induced air pouch inflammatory Swiss mouse model assessed as number of polymorphonuclear leucocytes in air pouch at 30 mg/kg, po treated for 1 hr prior to carrageenan administration and measured after 6 hrs (reference value: 13.76 +/- 0.55X10'6/ml). The assay is classed as functional.
For assay [6], the system named is Mus musculus. Kind of assay: Antiinflammatory activity against carrageenan-induced air pouch inflammatory Swiss mouse model assessed as TNF-alpha level in air pouch exudate at 15 mg/kg, po treated 1 hr prior to carrageenan administration and measured after 6 hrs by sandwich ELISA (reference value: 425.17 pg/ml). The assay is classed as functional.
Assay [7] relates to Mus musculus. Kind of assay: Antiinflammatory activity against carrageenan-induced air pouch inflammatory Swiss mouse model assessed as inhibition of PMNL cell migration in air pouch at 120 mg/kg, po treated 1 hr prior to carrageenan administration and measured after 6 hrs relative to control. The assay is classed as functional.
In assay [8] the test system is Mus musculus. Description: Antiinflammatory activity in Swiss mouse assessed as inhibition of histamine-induced paw edema at 15 mg/kg, po treated 1 hr prior to histamine challenge measured after 15 mins by plethysmometer analysis. The assay is classed as functional, organism-based. In outline: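 Swiss mice were dosed at 15 mg kg–1 orally in saline + 5% DMSO 1 h before injection of histamine (100 μg, 50 μL) into the right hind paw. Paw volume was measured by plethysmometer at 15, 30, 60 and 90 min, relative to the contralateral saline paw.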

Assay [9] concerns Mus musculus. Kind of assay: Antiinflammatory activity against carrageenan-induced paw edema in Swiss mouse assessed as reduction in paw edema at 15 mg/kg, po administered 1 hr prior to carrageenan challenge and measured after 2 to 6 hrs by plethysmometric analysis. Type of assay: functional, organism-based. In outline: (§3)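 Male Swiss mice (25–30 g, fasted 8 h), dosed orally in saline + 5% DMSO 1 h before 50 μL 1% carrageenan into the right hind paw. Paw volume read by plethysmometer before challenge and at 2, 4 and 6 h. Edema taken as the volume difference from the saline-injected contralateral paw. Two-way ANOVA with Tukey.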
A general note: Carrageenan injected into the paw causes an acute inflammation.

Assay [10] has as its system Mus musculus. Description: Antiinflammatory activity in Swiss mouse assessed as inhibition of acetic acid-induced increase in vascular permeability at 15 mg/kg, po treated 1 hr prior to acetic acid challenge and measured after 30 mins by Evans blue dye based assay. Type of assay: functional, organism-based. In outline:
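Male Swiss mice received 15 mg kg–1 p.o. or vehicle (saline + 5% DMSO). After 1 h, under ketamine/xylazine (8:2 v/v, i.p.), 0.2 mL 1% Evans blue was given retro-orbitally, then 0.5 mL 1% acetic acid i.p. At 30 min the peritoneal cavity was washed with saline; exudate was centrifuged (2000 rpm, 10 min) and supernatant absorbance read at 610 nm.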

Assay [11] relates to Mus musculus. Description: Antiinflammatory activity against carrageenan-induced air pouch inflammatory Swiss mouse model assessed as inhibition of PMNL cell migration in air pouch at 30 mg/kg, po treated 1 hr prior to carrageenan administration and measured after 6 hrs relative to control. The assay is classed as functional.
The test system of assay [12] is Mus musculus. Kind of assay: Antiinflammatory activity against carrageenan-induced air pouch inflammatory Swiss mouse model assessed as number of polymorphonuclear leucocytes in air pouch at 60 mg/kg, po treated for 1 hr prior to carrageenan administration and measured after 6 hrs (reference value: 13.76 +/- 0.55X10'6/ml). Type of assay: functional.
Assay [13] relates to Mus musculus. Description: Antiinflammatory activity against carrageenan-induced air pouch inflammatory Swiss mouse model assessed as IL-1beta level in air pouch exudate at 15 mg/kg, po treated 1 hr prior to carrageenan administration and measured after 6 hrs by sandwich ELISA (reference value: 564.06 pg/ml). Type of assay: functional. A general note: ELISA stands for enzyme-linked immunosorbent assay.

Assay [14] concerns Mus musculus. Kind of assay: Antiinflammatory activity against carrageenan-induced air pouch inflammatory Swiss mouse model assessed as inhibition of PMNL cell migration in air pouch at 15 mg/kg, po treated 1 hr prior to carrageenan administration and measured after 6 hrs relative to control. The assay is classed as functional.
Assay [15] concerns Mus musculus. Description: Antiinflammatory activity in Swiss mouse assessed as reduction in bradykinin-induced paw edema volume at 15 mg/kg, po treated 1 hr prior to bradykinin challenge measured after 15 to 30 mins by plethysmometer analysis. Type of assay: functional, organism-based. A digest of the protocol:
as §2

Assay [16] deals with Mus musculus. Kind of assay: Antiinflammatory activity against carrageenan-induced air pouch inflammatory Swiss mouse model assessed as number of polymorphonuclear leucocytes in air pouch at 120 mg/kg, po treated for 1 hr prior to carrageenan administration and measured after 6 hrs (reference value: 13.76 +/- 0.55X10'6/ml). Type of assay: functional.
Assay [17] concerns Mus musculus. Description: Antiinflammatory activity against carrageenan-induced air pouch inflammatory Swiss mouse model assessed as number of polymorphonuclear leucocytes in air pouch at 15 mg/kg, po treated for 1 hr prior to carrageenan administration and measured after 6 hrs (reference value: 13.76 +/- 0.55X10'6/ml). Type of assay: functional.
Assay [18] relates to Mus musculus. Kind of assay: Antiinflammatory activity in Swiss mouse assessed as reduction in dextran-induced paw edema at 15 mg/kg, po treated 1 hr prior to dextran challenge and measured every 60 mins for 4 hrs by plethysmometer analysis. Type of assay: functional, organism-based. In outline:
as §1

Assay [19] relates to Mus musculus. Description: Antiinflammatory activity in Swiss mouse assessed as reduction in BthTX-2-induced paw edema at 15 mg/kg, po treated 1 hr prior to BthTX-2 challenge measured after 15 to 45 mins by plethysmometer analysis. The assay is classed as functional, organism-based.
Assay [20] relates to Mus musculus. Description: Antiinflammatory activity in Swiss mouse assessed as inhibition of 5-HT-induced paw edema at 15 mg/kg, po treated 1 hr prior to 5-HT challenge measured after 30 mins by plethysmometer analysis. The assay is classed as functional, organism-based. A digest of the protocol: (§4)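 Male Swiss mice received 15 mg kg–1 p.o. (saline + 5% DMSO) 1 h before intraplantar 5-HT (100 μg in 50 μL) into the right hind paw. Plethysmometer readings at 15, 30, 60 and 90 min. Edema expressed as volume difference from the contralateral saline paw.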

For assay [21], the system named is Mus musculus. Kind of assay: Antiinflammatory activity in Swiss mouse assessed as inhibition of 5-HT-induced paw edema assessed as reduction in paw volume at 15 mg/kg, po treated 1 hr prior to 5-HT challenge and measured after 15 to 90 mins by plethysmometer analysis. Type of assay: functional, organism-based. In outline:
as §4

The subject of assay [22] is Mus musculus. Description: Antiinflammatory activity in Swiss mouse assessed as reduction in dextran-induced paw edema at 15 mg/kg, po treated 1 hr prior to dextran challenge and measured after 3 to 4 hrs by plethysmometer analysis. Type of assay: functional, organism-based. In outline:
as §1

The test system of assay [23] is Mus musculus. Kind of assay: Antiinflammatory activity against carrageenan-induced air pouch inflammatory Swiss mouse model assessed as TNF-alpha level in air pouch exudate at 10 mg/kg, po treated 1 hr prior to carrageenan administration and measured after 6 hrs by sandwich ELISA (reference value: 425.17 pg/ml). Type of assay: functional.
Assay [24] concerns Mus musculus. Kind of assay: Antiinflammatory activity against carrageenan-induced air pouch inflammatory Swiss mouse model assessed as number of polymorphonuclear leucocytes in air pouch at 10 mg/kg, po treated for 1 hr prior to carrageenan administration and measured after 6 hrs (reference value: 13.76 +/- 0.55X10'6/ml). Type of assay: functional.
The subject of assay [25] is Mus musculus. Description: Antiinflammatory activity against carrageenan-induced air pouch inflammatory Swiss mouse model assessed as IL-1beta level in air pouch exudate at 10 mg/kg, po treated 1 hr prior to carrageenan administration and measured after 6 hrs by sandwich ELISA (reference value: 564.06 pg/ml). The assay is classed as functional.
Assay [26] relates to Mus musculus. Description: Antiinflammatory activity against carrageenan-induced paw edema in Swiss mouse assessed as reduction in paw edema at 10 mg/kg, po administered 1 hr prior to carrageenan challenge and measured after 2 to 6 hrs by plethysmometer analysis. Type of assay: functional, organism-based. In outline: as §3
Assay [27] has as its system Mus musculus. Kind of assay: Antiinflammatory activity against carrageenan-induced air pouch inflammatory Swiss mouse model assessed as inhibition of PMNL cell migration in air pouch at 10 mg/kg, po treated 1 hr prior to carrageenan administration and measured after 6 hrs relative to control. Type of assay: functional.

The term inhibition in vivo denotes the share of the control response that was lost under treatment.

Calls of active or inactive are those of the source. The rule behind the calls is not given here.

As to `CN1CCC(=C2c3ccccc3C=Cc3ccccc32)CC1`, the result in the assay on Mus musculus [1] was Active.
As for `C[C@@H]1C[C@H]2[C@@H]3CCC4=CC(=O)C=C[C@]4(C)[C@@]3(F)[C@@H](O)C[C@]2(C)[C@@]1(O)C(=O)CO`, the inhibition result with Mus musculus [2] was “Active”.
With `O=C(N/N=C\c1ccc(Cl)cc1)C1=NO[C@@H]2[C@H]1CCN2C(=O)c1ccc(Cl)cc1` (racemic), in the assay with Mus musculus [3], the inhibition in vivo at 60 mg/kg turned out to be 57%. The inhibition entry with Mus musculus [4], with Mus musculus [8], with Mus musculus [10] and in the assay on Mus musculus [20] was “Active” each time. The Activity in the assay with Mus musculus [5] came to 4.97 ×10⁶ /ml; in the assay with Mus musculus [6], 271.6 pg/mL; with Mus musculus [12] it was 5.94 ×10⁶ /ml; with Mus musculus [13], 323.11 pg/mL; in the assay on Mus musculus [16] it was 6.1 ×10⁶ /ml; in the assay on Mus musculus [17], 3.33 ×10⁶ /ml. Besides, in the assay with Mus musculus [7], the inhibition in vivo at 120 mg/kg amounted to 56%. The result in the assay on Mus musculus [9], in the assay with Mus musculus [15], in the assay with Mus musculus [18] and with Mus musculus [19] was Active. In addition, the inhibition in vivo at 30 mg/kg in the assay with Mus musculus [11] stood at 64%. In addition, the inhibition in vivo at 15 mg/kg in the assay with Mus musculus [14] worked out at 76%.
For `COc1ccc(/C=N\NC(=O)C2=NO[C@@H]3[C@H]2CCN3C(=O)c2ccc([N+](=O)[O-])cc2)cc1` (racemic), the inhibition in vivo at 60 mg/kg with Mus musculus [3] came out at 35%. The inhibition entry in the assay on Mus musculus [4], in the assay on Mus musculus [21], in the assay on Mus musculus [8] and with Mus musculus [10] was “Active” each time. The Activity was 6.72 ×10⁶ /ml in the assay with Mus musculus [5]; 305.88 pg/mL with Mus musculus [6]; 8.98 ×10⁶ /ml in the assay with Mus musculus [12]; 358.28 pg/mL with Mus musculus [13]; 12.72 ×10⁶ /ml with Mus musculus [16]; 4.6 ×10⁶ /ml in the assay with Mus musculus [17]. In addition, the inhibition in vivo at 120 mg/kg in the assay with Mus musculus [7] was 8%. Moreover, the outcome in the assay with Mus musculus [9], with Mus musculus [15], in the assay with Mus musculus [22] and in the assay with Mus musculus [19] was Active. The inhibition in vivo at 30 mg/kg in the assay on Mus musculus [11] turned out to be 51%. The inhibition in vivo at 15 mg/kg in the assay with Mus musculus [14] is 67%.
For `COc1ccc2c(c1)c(CC(=O)O)c(C)n2C(=O)c1ccc(Cl)cc1` [INDOMETHACIN], the Activity in the assay with Mus musculus [23] is 458.97 pg/mL; in the assay with Mus musculus [24] it was 4.84 ×10⁶ /ml; with Mus musculus [25], “<=329.81 pg/ml”. Also, in the assay on Mus musculus [26], the outcome was Active. Moreover, the inhibition in vivo at 10 mg/kg with Mus musculus [27] is 65%.
